Screening results deposited in PubChem BioAssay by The Scripps Research Institute Molecular Screening Center.
An excerpt weighted towards active compounds, which were near 1.9% of everything screened.
M4 PAM – potentiates acetylcholine response at human M4 receptor. P08173. CHO-K1 hM4/Gqi5, Fluo-8 calcium fluorescence, ACh EC20; 0% = ACh EC20, 100% = maximal ACh. activation, % at 3 µM. 360,000 compounds, 0.4% hits. AID 624126;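 active = activation above its plate's cutoff, the mean activation of sample wells plus 3 SD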
CHRM5 antagonist – blocks acetylcholine activation of human M5 receptor | CHO-hM5 cells, Fluo-8 calcium fluorescence, ACh EC80 | inhibition, % at 3 µM | 360,000 compounds, 0.59% hits;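 active = inhibition above a per-plate cutoff, the mean of that plate's test compounds plus 3 SD, cut at about 27% in these data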;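 note: 0% = acetylcholine EC80 with DMSO and 100% = DMSO without agonist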
Target sequence (P08912 whole entry, looked up): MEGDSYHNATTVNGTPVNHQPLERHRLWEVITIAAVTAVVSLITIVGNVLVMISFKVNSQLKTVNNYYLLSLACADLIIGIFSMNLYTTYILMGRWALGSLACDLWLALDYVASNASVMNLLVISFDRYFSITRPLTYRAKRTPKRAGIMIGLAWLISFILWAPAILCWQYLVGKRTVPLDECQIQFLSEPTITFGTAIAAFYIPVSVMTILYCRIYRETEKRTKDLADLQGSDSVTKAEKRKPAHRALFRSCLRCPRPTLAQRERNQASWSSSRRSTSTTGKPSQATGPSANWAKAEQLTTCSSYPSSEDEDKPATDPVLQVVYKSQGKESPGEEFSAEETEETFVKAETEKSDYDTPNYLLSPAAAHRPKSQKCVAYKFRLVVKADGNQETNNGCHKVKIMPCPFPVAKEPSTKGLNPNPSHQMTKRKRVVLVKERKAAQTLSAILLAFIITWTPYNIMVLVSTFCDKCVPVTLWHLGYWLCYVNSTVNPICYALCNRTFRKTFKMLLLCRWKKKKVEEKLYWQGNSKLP
CHRM5 agonist – agonists of human muscarinic M5 receptor (CHRM5); P08912; CHO-K1 hM5 cells, Fluo-8 calcium fluorescence; 0% DMSO wells, 100% maximal acetylcholine response; 360,000 compounds, 0.19% hits; activation, % at 3 µM;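 active = activation above the run's mean over test compounds plus 3 SD, cut at about 23% in these data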;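 note: signal is peak over basal fluorescence ratio across the kinetic read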
M4 ag – agonists of human muscarinic M4 receptor (CHRM4); 360,000 compounds, 0.14% hits; P08173; activation, % at 3 µM; CHO-K1 hM4/Gqi5, Fluo-8 calcium fluorescence; vehicle 0%, full acetylcholine response 100%; AID 624127;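 active = activation above the run mean over all test wells plus 3 SD, cut at about 32% in these data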;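 note: peak over basal fluorescence ratio per well then scaled between controls; 0% = DMSO wells and 100% = acetylcholine at EC100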
CHRM4 antagonist – CHRM4 antagonism in calcium assay; P08173; CHO-hM4 cells, ACh EC80, Fluo-8 calcium fluorescence; inhibition, % at 3 µM; 360,000 compounds, 0.73% hits;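 active = inhibition above its plate's cutoff, the mean inhibition of sample wells plus 3 SD, cut at about 27% in these data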;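 note: 0% = acetylcholine EC80 with DMSO and 100% = DMSO without agonist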
M5 PAM – potentiates acetylcholine response at human M5 receptor | activation, % at 3 µM | CHO-K1 hM5, Fluo-8 calcium, ACh EC20 PAM; 0% = ACh EC20, 100% = ACh EC100 | 360,000 compounds, 0.3% hits | P08912;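 active = activation above the run cutoff, the mean activation of all test compounds plus 3 SD, cut at about 18% in these data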
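System – CHO-K1 hM5 cells · Compound – 3 µM, single dose · Incubation – compound preincubation 140 s before EC20 acetylcholine addition · Technique – Fluo-8 calcium fluorescence · Measure – Max/basal fluorescence ratio as % of EC20–EC100 ACh window · Benchmarks – low control EC20 acetylcholine (0%), high control EC100 acetylcholine (100%) · Replication – singlicate, one well per test compound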
* marks the source's active call; other numbers are inactive results.

SMILES	M4 PAM	CHRM5 antagonist	CHRM5 agonist	M4 ag	CHRM4 antagonist	M5 PAM
Nc1[nH]n2c(=O)cc(-c3ccccc3)nc2c1N=Nc1ccccc1	-1	11	-2	0	14	0
COc1ccc(C2CC(c3ccccc3)=NN2c2ccc(C(N)=O)cc2)cc1 (stereo unspecified)	-4	30*	-5	4	8	-1
CCOC(=O)CCN(C(=S)Nc1ccccc1)C1CCCCC1	0	15	-2	1	-1	-7
Cc1occc1C(=O)NC(C)C(C)(C)C (stereo unspecified)	15	10	-1	2	29*	-3
COc1ccc(-c2cc(CNC(=O)CCl)on2)cc1	8	-7	0	3	-14	19*
O=C(N/N=C/c1ccco1)C1CC1(c1ccccc1)c1ccccc1 (stereo unspecified)	11	11	-3	-1	28*	-10
Cc1cc(N2C(=O)C(O)=C(C(=O)c3cccs3)C2c2ccc(F)cc2)no1 (stereo unspecified)	28	-10	5	-2	-25	19*
CCCNC(=O)c1cccc(COc2ccccc2OC)c1	-4	-1	-2	2	-5	-2
CC(Oc1ccc(Cl)cc1)C(=O)Nc1ccc(S(=O)(=O)N2CCOCC2)cc1 (stereo unspecified)	-11	15	38*	53*	7	-9
Cn1ccnc1SCC(=O)NC1CC1	49*	17	-4	5	3	2
Clc1ccc(-n2c(SC/C=C/c3ccccc3)nnc2-c2cccnc2)cc1	1	-3	0	4	12	-3
COc1cccc(C2CC(=O)N3CN(c4ccccc4F)CSC3=C2C#N)c1 (stereo unspecified)	-3	3	3	0	4	-4
N=C1/C(=C\c2coc3ccccc3c2=O)C(=O)N=C2SC(c3ccncc3)=NN12	-37	51*	65*	41*	28*	-34
CC(C)c1[nH]nc2c1C1(CCN(Cc3ccccc3)CC1)C(C#N)=C(N)O2	14	2	-3	3	32*	1
CN1CCN(C(=O)CCN2C(=O)c3ccccc3C2=O)CC1	4	6	3	0	2	2
CCOC(=O)c1nnc(-c2ccccc2)nc1Sc1ccccc1Cl	1	29*	0	0	-11	-2
COc1ccc2c(c1)-c1nc(NC(=O)c3ccco3)sc1CC2	0	-13	19	6	-9	11
Nc1ccc2nc(SCC(=O)Nc3ccc(N4CCOCC4)c(Cl)c3)sc2c1	-11	27*	5	14	6	-21
CC1C=CCC2C(=O)N(c3cccc(C(=O)NCc4ccccc4)c3)C(=O)C12 (stereo unspecified)	-3	7	2	5	2	-3
CCN(CC)CCNC(=O)Cn1ncc2ccccc2c1=O	18	-11	8	0	0	20*
OC(CC#CCN1CCOCC1)(c1ccccc1)c1ccccc1	-3	4	1	2	9	-6
Cc1cc(/C=C(\C#N)C(=O)NC2CCCCCC2)c(C)n1C	23*	-5	0	1	6	4
Cn1c(=O)n(Cc2ccccc2Cl)c2ccccc21	1	43*	-3	-1	0	-3
CC(C)Cc1ccc([C@H](C)C(=O)O)cc1	-6	-5	0	0	-1	5
COc1ccc(CSc2ccc(S(=O)(=O)N3CCCC3)cn2)cc1F	-10	5	-2	15	0	-13
SMILES	M4 PAM	CHRM5 antagonist	CHRM5 agonist	M4 ag	CHRM4 antagonist	M5 PAM
O=C(Nc1ccccc1)C1CCCN(C(=O)c2ccc(F)cc2)C1 (stereo unspecified)	22*	1	1	2	-4	2
CN(C)CCOc1ccc(-c2c(-c3ccccc3)sc3ccccc23)cc1	0	5	-4	4	28*	5
COc1ccc(Cl)cc1NC(=O)CN(C)C(=O)c1cc(-c2ccncc2)nc2ccccc12	-14	27*	3	33*	13	-25
COc1ccc(CNC[C@@H](CCCCN(C)Cc2ccc(OC)cc2)N2C[C@H](c3ccccc3)N(CCc3ccc(Cl)c(Cl)c3)C(=O)C2=O)cc1	3	14	-3	60*	21	-3
Cc1cc(C)c(C)c(S(=O)(=O)N2CCN(c3ncnc4sc(C)c(C)c34)CC2)c1C	8	7	-3	1	-5	1
c1ccc(-c2nnc(-c3ccccc3)o2)cc1	4	6	-1	1	-9	1
Cc1ccc(C(=O)c2sc3nc4c(cc3c2N)CCC4)cc1	21*	-4	-1	1	-6	5
O=C(CCCCN1CCCCC1)c1ccccc1	-21	10	-5	10	4	-5
O=C(CSc1nnnn1C1CC2CCC1C2)Nc1ccnc2ccccc12 (stereo unspecified)	-16	32*	10	15	25	-16
Cc1c(NC(=O)COC(=O)c2cccc(F)c2)c(=O)n(-c2ccccc2)n1C	6	-3	0	1	-4	0
CCCCCCn1c(=O)[nH]c2nc3cc(N)c(C)cc3nc2c1=O	-14	37*	104*	37*	26	-24
CCOC(=O)/C(=C\c1ccccc1)C(=O)c1cc(C(C)=O)c(Nc2ccccc2)s1	2	6	-1	1	-3	-4
CC(O)CN1C(=O)C(CC(=O)Nc2ccc(Cl)cc2)SC1=Nc1ccccc1 (stereo unspecified)	-2	10	-2	12	6	-6
O=C1NC(=S)S/C1=C\c1cc(Cl)cc(Cl)c1O	-13	30*	193*	52*	12	-41
Cc1n[nH]c(C)c1CCNC(=O)C1CCC(=O)N(CCc2cccc(F)c2)C1 (stereo unspecified)	10	-6	3	0	-8	24*
CN(Cc1ccc2ccccc2c1)C(=O)c1ccc(C(F)(F)F)cc1	-5	27*	-5	0	25	-9
O=C(CCNC(=O)c1ccc(Br)cc1)NCc1cccnc1	5	4	-1	0	-7	-1
C[N+]1(CC(=O)OCCCc2ccccc2)CCCCC1	-5	8	-15	1	-9	-13
CCCc1cc(=O)oc2cc(OCc3cc(OC)c(OC)c(OC)c3)c(Cl)cc12	5	-6	1	1	-3	8
